Several values for one entry are separate records, joined by “and”; a condition that tells them apart may be missing. Equal entries are not always repeated.
Key:
Stat5a [1] = target: T1, Stat5a (Homo sapiens, UniProt O60674); assay: Stat5a phosphorylation, immunoprecipitation/immunoblotting, CWR22Rv1 cells; format: cell-based; conditions: read-out: IC50, inhibition of constitutive activation of Stat5a; exponentially growing CWR22Rv1 cells
Stat5a [2] = target: T1, Stat5a; assay: Stat5a phosphorylation, immunoprecipitation/immunoblotting, CWR22Pc cells; format: cell-based; conditions: read-out: IC50, inhibition of constitutive activation of Stat5a; exponentially growing CWR22Pc cells
Stat5b [3] = target: T2, Stat5b (Homo sapiens, UniProt O60674); assay: Stat5b phosphorylation, immunoprecipitation/immunoblotting, CWR22Rv1 cells; format: cell-based
Stat5b [4] = target: T2, Stat5b; assay: Stat5b phosphorylation, immunoprecipitation/immunoblotting, CWR22Pc cells; format: cell-based
Stat5a/b dimerization = Stat5a/b dimerization by co-immunoprecipitation in PC-3 cells; format: cell-based, human; conditions: 2 h pre-treatment, 10 nM hPrl
[5] = test system: Stat5a/b nuclear translocation; assay: Nuclear translocation of Stat5a/b, immunofluorescence in PC-3 cells; format: cell-based, human; conditions: 200 nM AZD1480 for 2 h, 10 nM hPrl 20 min
CWR22Pc cells [6] = assay: Cell viability assay; format: cell-based; conditions: Homo sapiens, 72 h, read-out: GI50 (number of viable cells decreased by 50%)
CWR22Rv1 cells [7] = assay: Cell viability assay; format: cell-based; conditions: Homo sapiens, CWR22Rv1, 72 h, read-out: GI50 (number of viable cells decreased by 50%)
PC-3 = assay: Cell viability assay; format: cell-based; conditions: Homo sapiens, PC-3, 72 h
DU145 = assay: Cell viability assay; format: cell-based; conditions: Homo sapiens, DU-145, 72 h
[8] = test system: normal prostate epithelial cells (RC165N); assay: Cell viability assay; format: cell-based; conditions: Homo sapiens, 72 h
CWR22Rv1 cells [9] = assay: Caspase-3 activation assay; format: cell-based, human; conditions: 800 nM, 72 h
CWR22Pc cells [10] = assay: Caspase-3 activation assay; format: cell-based, human; conditions: 800 nM, 48 h
CWR22Pc cells [11] = assay: Cell cycle analysis; format: cell-based, human; conditions: CWR22Pc, 24, 48 and 72 h
[12] = test system: CWR22Rv1 tumor xenografts (s.c.); assay: Subcutaneous CWR22Rv1 xenograft tumor growth; format: in vivo, SCID mice; conditions: for suppression of s.c. tumor growth at end of treatment: oral gavage
[13] = test system: CWR22Rv1 tumor xenografts (orthotopic); assay: Orthotopic CWR22Rv1 xenograft tumor growth; format: in vivo, SCID mice; conditions: oral gavage
How it was run: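 Luciferase-tagged CWR22Rv1 cells were implanted orthotopically into the prostates of male CB-17 SCID mice. Mice received test compound at 10 or 30 mg/kg, or vehicle (0.1% Tween 80/0.5% methylcellulose), daily by oral gavage. […]. Growth suppression was assessed at end of treatment versus vehicle.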

CWR22Pc xenograft tumors = assay: CWR22Pc xenograft tumor growth; format: in vivo
[14] = test system: clinical prostate cancers ex vivo in organ explant cultures; assay: Ex vivo organ explant cultures of clinical PCs; format: cell-based, human
[15] = tumors harvested at end of treatment

T2 sequence (O60674 whole entry): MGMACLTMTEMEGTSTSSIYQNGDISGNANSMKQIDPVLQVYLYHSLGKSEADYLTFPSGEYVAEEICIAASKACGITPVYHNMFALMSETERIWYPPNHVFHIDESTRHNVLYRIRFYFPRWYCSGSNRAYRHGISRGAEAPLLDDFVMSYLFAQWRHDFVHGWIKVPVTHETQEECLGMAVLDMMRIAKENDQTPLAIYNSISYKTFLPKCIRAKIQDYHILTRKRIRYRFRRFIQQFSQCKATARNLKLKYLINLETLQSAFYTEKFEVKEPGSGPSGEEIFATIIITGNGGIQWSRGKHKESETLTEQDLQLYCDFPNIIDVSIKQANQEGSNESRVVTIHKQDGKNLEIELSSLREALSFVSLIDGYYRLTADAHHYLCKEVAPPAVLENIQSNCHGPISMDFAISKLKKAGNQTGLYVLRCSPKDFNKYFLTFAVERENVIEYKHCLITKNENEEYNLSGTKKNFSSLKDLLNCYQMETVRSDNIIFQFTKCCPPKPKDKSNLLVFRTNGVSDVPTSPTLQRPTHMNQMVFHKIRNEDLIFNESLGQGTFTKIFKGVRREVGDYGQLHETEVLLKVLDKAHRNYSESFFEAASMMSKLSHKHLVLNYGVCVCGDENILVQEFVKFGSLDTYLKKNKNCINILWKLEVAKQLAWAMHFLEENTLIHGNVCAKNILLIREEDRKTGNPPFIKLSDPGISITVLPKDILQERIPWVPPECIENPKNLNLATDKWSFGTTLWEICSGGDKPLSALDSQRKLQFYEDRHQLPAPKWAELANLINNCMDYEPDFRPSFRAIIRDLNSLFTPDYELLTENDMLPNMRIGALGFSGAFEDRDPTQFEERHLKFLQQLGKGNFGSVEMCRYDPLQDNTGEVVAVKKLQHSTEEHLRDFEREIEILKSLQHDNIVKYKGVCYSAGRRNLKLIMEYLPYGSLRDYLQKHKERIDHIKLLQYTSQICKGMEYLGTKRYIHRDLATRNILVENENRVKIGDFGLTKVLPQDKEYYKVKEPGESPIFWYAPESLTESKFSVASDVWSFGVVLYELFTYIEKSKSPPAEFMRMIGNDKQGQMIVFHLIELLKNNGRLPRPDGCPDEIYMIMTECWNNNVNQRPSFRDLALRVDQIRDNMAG
T1 sequence (O60674 whole entry): as above

SMILES: Cc1cc(Nc2nc(N[C@@H](C)c3ncc(F)cn3)ncc2Cl)n[nH]1 [AZD1480, 5-Chloro-N(2)-[(1S)-1-(5-fluoropyrimidin-2-yl)ethyl]-N(4)-(5-methyl-1H-pyrazol-3-yl)pyrimidine-2,4-diamine]
- IC50 (Stat5a [1]): 16 nM
- IC50 (Stat5a [2]): 7 nM
- IC50 (Stat5b [3]; read-out: IC50 for Prl-induced Stat5b phosphorylation, serum-starved CWR22Rv1 cells, 10 nM hPrl): 48 nM
- IC50 (Stat5b [3]; read-out: IC50 for Stat5b phosphorylation (constitutive), exponentially growing CWR22Rv1 cells): 65 nM
- IC50 (Stat5b [4]; read-out: IC50 for Prl-induced Stat5b phosphorylation, serum-starved CWR22Pc cells, 10 nM hPrl): 70 nM
- IC50 (Stat5b [4]; read-out: IC50 for Stat5b phosphorylation (constitutive), exponentially growing CWR22Pc cells): 65 nM
- hPrl-induced Stat5a/b dimerization (Stat5a/b dimerization): potently inhibited
- ligand-induced nuclear translocation of Stat5a/b [5]: no ligand-induced nuclear immunostaining of Stat5a/b
- GI50 (CWR22Pc cells [6]): 482 nM
- GI50 (CWR22Rv1 cells [7]): 438 nM
- GI50 (PC-3): 1760 nM
- GI50 (DU145): 3520 nM
- GI50 [8]: 2080 nM
- increase in caspase-3 activation (CWR22Rv1 cells [9]): 200%
- increase in caspase-3 activation (CWR22Pc cells [10]): 150%
- cell cycle distribution: G1, G2-M and dead cells (sub G1) (CWR22Pc cells [11]): fraction of dead cells (sub G1) was increased at all time points
- suppression of s.c. tumor growth at end of treatment ([12]; 10 mg/kg daily): 52%
- suppression of s.c. tumor growth at end of treatment ([12]; 30 mg/kg daily): 72%
- Stat5a/b phosphorylation in s.c. xenograft tumor lysates ([12]; 2 h following 30 mg/kg): significant inhibition of Stat5a/b phosphorylation
- decrease in nuclear Stat5a/b in tumor tissues relative to control (IHC) ([12]; tumors harvested after 11 days of drug treatment): 70%
- suppression of orthotopic tumor growth ([13]; 10 mg/kg daily): 6%
- suppression of orthotopic tumor growth ([13]; 30 mg/kg daily): 54%
- inhibition of primary CWR22Pc tumor growth (TW 1) (CWR22Pc xenograft tumors; 30 mg/kg daily oral, 21 days from day 12): 73%
- emergence of CR CWR22Pc tumors (TW 2) (CWR22Pc xenograft tumors; 30 mg/kg daily oral, from day 13 after androgen deprivation): significantly blocked
- growth of established CR CWR22Pc tumors (TW 3) (CWR22Pc xenograft tumors; 30 mg/kg daily oral, from day 23 after androgen deprivation): significantly blocked
- overall survival of tumor-bearing mice (CWR22Pc xenograft tumors; TWs 2 and 3, vs docetaxel-treated mice): better overall survival
- levels of full-length AR, AR splice variants and tissue PSA in tumor lysates (CWR22Pc xenograft tumors; immunoblotting, TWs 1, 2 and 3): did not affect
- nuclear Stat5a/b levels in CWR22Pc tumors (IHC) (CWR22Pc xenograft tumors; [15]): decreased nuclear Stat5a/b levels in all TWs significantly
- fraction of viable tumor cells in CWR22Pc tumors (CWR22Pc xenograft tumors; tumors harvested at end of treatment, all TWs): reduced the fraction of viable tumor cells in all TWs
- nuclear Stat5a/b levels in explants ([14]; 9 responsive PCs, both AZD1480 treatment groups): significantly decreased
- clinical PCs not responding (non-responders) ([14]; 7 days culture): 3 of the 12 and 3
- clinical PCs responding by loss of viable epithelium (responders) ([14]; 7 days culture): Nine of 12
- concentration from which extensive loss of viable epithelium starts ([14]; responders, 7 days culture): 25 µM

SMILES: CC(O)(CS(=O)(=O)c1ccc(F)cc1)C(=O)Nc1ccc(C#N)c(C(F)(F)F)c1 (stereo not drawn) [bicalutamide, reference compound]
- suppression of primary CWR22Pc tumor growth (TW 1) (CWR22Pc xenograft tumors; 50 mg/kg daily oral, 21 days from day 12): 30%
- nuclear Stat5a/b levels in CWR22Pc tumors (IHC) (CWR22Pc xenograft tumors; [15]): no effect

SMILES: CC(=O)O[C@@]12CO[C@@H]1C[C@H](O)[C@@]1(C)C(=O)[C@H](O)C3=C(C)[C@@H](OC(=O)[C@H](O)[C@@H](NC(=O)OC(C)(C)C)c4ccccc4)C[C@@](O)([C@@H](OC(=O)c4ccccc4)[C@H]21)C3(C)C [docetaxel, reference compound]
- nuclear Stat5a/b levels in CWR22Pc tumors (IHC) (CWR22Pc xenograft tumors; [15]): no effect

Source: paper PMC6021137 (Clinical cancer research : an official journal of the …, 2013)
